# In ChEMBL document CHEMBL5380787, “Optimized M24B Aminopeptidase Inhibitors for CARD8 Inflammasome Activation” (J Med Chem, 2023):
# Active and inactive are the calls of the source. The rule behind the calls is not given here.
# Experiments:
# [1] = test system: MV4-11; experiment: Cytotoxicity against human MV4-11 cells assessed as reduction in cell viability incubated for 24 hrs by celltiter-glo assay; format: functional, cell-based; conditions: MV4-11, 24 h
# Outline: (§1)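 MV4;11 cells (WT or CASP1−/−), grown in RPMI 1640 with 10% FBS at 37 °C, 5% CO2, plated 2000 cells/well, dosed by pintool across 100 μM to 15.2 nM in three-fold steps for 24 h. Viability by CellTiter-Glo luminescence after 2 min shaking and 10 min at 25 °C. IC50 as mean ± SEM of three biological replicates.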
# [2] = test system: MV4-11; experiment: Cytotoxicity against CASP1 knockout human MV4-11 cells assessed as reduction in cell viability incubated for 24 hrs by celltiter-glo assay; format: functional, cell-based; conditions: MV4-11, 24 h; outline: as §1
# [3] = test system: MV4-11; experiment: Induction of cell death in CASP1 knockout human MV4-11 cells assessed as increase in PI uptake at 6.25 uM incubated for 6 hrs by PI staining based fluorescence analysis; format: functional
# Outline: (§2)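 PI flux assay. 2 × 10^4 MV4;11 (WT, CARD8−/− or CASP1−/−) or OCI-AML2 cells in RPMI were given compound at 6.25 μM plus PI at 10 μM final. Fluorescence (Ex/Em 535/617 nm) was read every 5 min at 37 °C for 6 h, baseline-corrected to DMSO and normalized to the maximum response. n = 3.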
# [4] = test system: MV4-11; experiment: Induction of cell death in CARD8 knockout human MV4-11 cells assessed as increase in PI uptake at 6.25 uM incubated for 6 hrs by PI staining based fluorescence analysis; format: functional; outline: as §2
# [5] = test system: OCI-AML2; experiment: Induction of cell death in CARD8 knockout human OCI-AML2 cells assessed as reduction in cell viability incubated for 24 hrs by celltiter-glo assay; format: functional, cell-based
# Outline: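 OCI-AML2 cells, WT or CARD8−/−, were grown in RPMI 1640 with 10% FBS and plated at 2000 cells/well. Compound was added over a range of concentrations for 24 h, and viability was then read by CellTiter-Glo luminescence. Means ± SEM, n = 3.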
# [6] = test system: MV4-11; experiment: Induction of pyroptosis in human MV4-11 cells assessed as LDH release at 20 uM incubated for 24 hrs; format: functional, cell-based
# Outline: (§3)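 Cells (MV4;11, OCI-AML2 or THP-1; WT or the knockout named) plated at 5 × 10^5 cells/well and exposed to 20 μM compound for 24 h. LDH in the supernatant was measured relative to a Triton X-100 lysis control. For immunoblots, cells were washed in PBS, sonicated, protein-normalized, run on SDS-PAGE and probed for GSDMD cleavage. n = 3.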
# [7] = test system: OCI-AML2; experiment: Induction of pyroptosis in human OCI-AML2 cells assessed as LDH release at 20 uM incubated for 24 hrs; format: functional, cell-based; outline: as §3
# [8] = test system: OCI-AML2; experiment: Induction of pyroptosis in CARD8 knockout human OCI-AML2 cells assessed as LDH release at 20 uM incubated for 24 hrs; format: functional, cell-based; outline: as §3
# [9] = test system: MV4-11; experiment: Induction of pyroptosis in CARD8 knockout human MV4-11 cells assessed as GSDMD cleavage at 20 uM incubated for 24 hrs by immunoblot analysis; format: functional, cell-based; outline: as §3
# [10] = test system: OCI-AML2; experiment: Induction of pyroptosis in human OCI-AML2 cells assessed as GSDMD cleavage at 20 uM incubated for 24 hrs by immunoblot analysis; format: functional, cell-based; outline: as §3
# [11] = test system: THP-1; experiment: Induction of pyroptosis in CARD8 knockout human THP-1 cells assessed as GSDMD cleavage at 20 uM incubated for 24 hrs by immunoblot analysis; format: functional, cell-based; outline: as §3
# [12] = test system: T-cell; experiment: Induction of pyroptosis in human T cells expressing CARD8 assessed as GSDMD cleavage at 20 uM incubated for 24 hrs by immunoblot analysis; format: functional, cell-based
# Outline: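 Resting human primary T cells (>90% purity) were thawed and cultured in RPMI-1640 with 10% FBS and 30 U/mL IL-2. They were exposed to 20 μM compound for 24 h, lysed, and immunoblotted for GSDMD cleavage.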
# [13] = test system: RAW264.7; experiment: Induction of pyroptosis in mouse RAW264.7 cells expressing NLRP1B allele 1 assessed as GSDMD clevage at 20 uM incubated for 24 hrs by immunoblot analysis; format: functional, cell-based
# Outline: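 RAW264.7 cells, grown in DMEM with 10% FBS, plated at 5 × 10^5 cells/well and exposed to 20 μM compound for 24 h. Supernatant LDH was measured relative to a Triton X-100 lysis control; lysates were immunoblotted for GSDMD cleavage. n = 3.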
# [14] = test system: THP-1; experiment: Induction of pyroptosis in PEPD knockout human THP-1 cells assessed as LDH release at 20 uM incubated for 24 hrs; format: functional, cell-based; outline: as §3
# [15] = test system: HEK-293T; experiment: Induction of pyroptosis in human HEK293T cells expressing CASP1 and GSDMD cotransfected with dTAG-CARD8ZUC and CARD8 FIIND S297A assessed as destabilization of DPP9-CARD8 ternary complex by measuring LDH release at 20 uM incubated for 6 hrs in presence of dTAG13; format: functional, cell-based
# [16] = test system: HEK-293T; experiment: Induction of pyroptosis in human HEK293T cells expressing CASP1 and GSDMD cotransfected with dTAG-CARD8ZUC and CARD8 FIIND S297A assessed as destabilization of DPP9-CARD8 ternary complex by measuring GSDMD clevage at 20 uM incubated for 6 hrs in presence of dTAG13 by immunoblot analysis; format: functional, cell-based
# [17] = test system: THP-1; experiment: Induction of pyroptosis in CARD8 knockout human THP-1 cells harboring dox-inducible […] E274R mutant assessed as cell death by measuring LDH release at 20 uM pretreated with doxycycline for 16 hrs followed by compound addition and measured after 6 hrs; format: functional, cell-based
# Outline: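 CARD8−/− THP-1 cells carrying a doxycycline-inducible CARD8 E274R mutant were exposed or not to DOX at 100 ng/mL for 16 h. Compound was then added at 20 μM for 6 h, followed by LDH release and immunoblot analysis.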
# [18] = molecular target: Xaa-Pro aminopeptidase 1 (Homo sapiens, UniProt Q9NQW7); experiment: Inhibition of 6-His tagged XPNPEP1 (unknown origin) expressed in Escherichia coli Rosetta DE3 cells using H-Lys(abz)-Pro-Pro-pNA as substrate at 20 uM incubated for 60 mins by fluorescence based analysis relative to control
# Xaa-Pro aminopeptidase 1, sequence (Q9NQW7 whole entry): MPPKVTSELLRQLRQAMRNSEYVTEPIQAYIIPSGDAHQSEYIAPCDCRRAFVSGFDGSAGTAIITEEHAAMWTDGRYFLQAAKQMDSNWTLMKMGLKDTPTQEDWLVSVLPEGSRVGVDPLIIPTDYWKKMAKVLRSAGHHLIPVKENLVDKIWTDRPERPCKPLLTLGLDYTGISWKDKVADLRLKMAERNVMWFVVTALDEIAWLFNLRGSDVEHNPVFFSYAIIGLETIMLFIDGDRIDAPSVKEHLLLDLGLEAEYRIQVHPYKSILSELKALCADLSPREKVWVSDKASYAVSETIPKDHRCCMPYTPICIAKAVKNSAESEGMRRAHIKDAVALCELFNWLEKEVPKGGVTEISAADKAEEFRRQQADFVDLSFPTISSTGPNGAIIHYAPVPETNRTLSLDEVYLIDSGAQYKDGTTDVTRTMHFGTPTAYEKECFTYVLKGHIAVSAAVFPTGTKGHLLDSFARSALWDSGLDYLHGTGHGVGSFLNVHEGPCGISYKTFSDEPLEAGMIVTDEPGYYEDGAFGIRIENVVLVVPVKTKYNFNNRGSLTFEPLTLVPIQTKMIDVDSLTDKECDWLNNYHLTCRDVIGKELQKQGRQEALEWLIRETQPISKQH
# Outline: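 His6-tagged XPNPEP1 was expressed in E. coli Rosetta DE3 (IPTG, 16 h, 37 °C) and purified on TALON resin. Enzyme at 3.5 nM was exposed to compound, then H-Lys(abz)-Pro-Pro-pNA was added at 100 μM final. Fluorescence (Ex/Em 320/410) was followed for 60 min. Single-point inhibition used 20 μM; IC50 as mean ± SEM of three biological replicates.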
# [19] = test system: THP-1; experiment: Induction of pyroptosis in XPNPEP1 knockout human THP-1 cells assessed as LDH release at 20 uM incubated for 24 hrs; format: functional, cell-based; outline: as §3
# [20] = test system: THP-1; experiment: Induction of pyroptosis in XPNPEP1 knockout human THP-1 cells assessed as GSDMD clevage at 20 uM incubated for 24 hrs by immunoblot analysis; format: functional, cell-based; outline: as §3
# [21] = test system: THP-1; experiment: Induction of pyroptosis in PEPD/XPNPEP1 knockout human THP-1 cells assessed as LDH release at 20 uM incubated for 24 hrs; format: functional, cell-based; outline: as §3
# [22] = test system: THP-1; experiment: Induction of pyroptosis in PEPD/XPNPEP1 knockout human THP-1 cells assessed as GSDMD clevage at 20 uM incubated for 24 hrs by immunoblot analysis; format: functional, cell-based; outline: as §3
Structure (SMILES),IC50 [1],IC50 [2],Activity [3],Activity [4],Activity [5],Activity [6],Activity [7],Activity [8],Activity [9],Activity [10],Activity [11],Activity [12],Activity [13],Activity [14],Activity [15],Activity [16],Activity [17],inhibition [18],Activity [19],Activity [20],further results
COC(=O)[C@@H]1CCCN1C(=O)[C@@H](O)[C@H](N)CC(C)C,2.2 µM,> 100 µM,inactive,inactive,inactive,Active,Active,inactive,inactive,Active,inactive,Active,inactive,Active,Active,Active,inactive,96%,Active,Active,Activity [21]: inactive; Activity [22]: inactive
COC(=O)[C@H](CC(C)C)NC(=O)[C@@H]1CCCN1C(=O)[C@@H](O)[C@H](N)CC(C)C,0.27 µM,> 20 µM,inactive,inactive,inactive,Active,Active,inactive,inactive,Active,inactive,Active,inactive,Active,Active,Active,inactive,74%,Active,Active,Activity [21]: inactive; Activity [22]: inactive
